Measured values taken from ChEMBL document CHEMBL5058577, “EUbOPEN Chemogenomics Library 2 (Multiplex)” (2022).

Test system: Fibroblast
Experiment: Multiplex assay against human fibroblast
Assay type: toxicity, cell-based
Method in brief: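 Four dyes were applied at seeding to live cells: Hoechst33342, BioTracker Green Microtubule Cytoskeleton Dye, MitoTracker Red and Annexin V Alexa Fluor 680. Imaging after compound addition used a CQ1 microscope at 37°C and 5% CO2. CellPathfinder machine-learning gating then sorted cells into Hoechst high-intensity objects or normal cells, normal cells into healthy, pyknosed or fragmented nuclei, and pyknosed cells into mitotic or apoptotic, with tubulin, mitochondrial-mass and membrane-permeability phenotypes given as per cents of healthy-nucleus cells.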

[1] = 12 h, 1 µM, compound concentration 1 uM, replicate 1
[2] = 12 h, 1 µM, compound concentration 1 uM, replicate 2
[3] = 12 h, 10 µM, compound concentration 10 uM, replicate 1
[4] = 12 h, 10 µM, compound concentration 10 uM, replicate 2
[5] = 24 h, 1 µM, compound concentration 1 uM, replicate 1
[6] = 24 h, 1 µM, compound concentration 1 uM, replicate 2
[7] = 24 h, 10 µM, compound concentration 10 uM, replicate 1
[8] = 24 h, 10 µM, compound concentration 10 uM, replicate 2
[9] = 48 h, 1 µM, compound concentration 1 uM, replicate 1
[10] = 48 h, 1 µM, compound concentration 1 uM, replicate 2
[11] = 48 h, 10 µM, compound concentration 10 uM, replicate 1
[12] = 48 h, 10 µM, compound concentration 10 uM, replicate 2

O=C(NCCNCC(O)COc1ccc(O)cc1)N1CCOCC1.O=C(NCCNCC(O)COc1ccc(O)cc1)N1CCOCC1.O=C(O)/C=C/C(=O)O (centres undefined) [XAMOTEROL FUMARATE]
Population Apoptotic (%) [1]: 63%
Population Fragmented Nuclei (%) [1]: 15%
Population Healthy Nuclei (%) [1]: 67%
Population Hoechst High Intensity Objects (%) [1]: 2%
Population Membrane Permeable-Phenotype (%) [1]: 1%
Population Mitochondria Different-Phenotype (%) [1]: 4%
Population Mitotic Cells (%) [1]: 36%
Population Normal (%) [1]: 97%
Population Pyknosed Nuclei (%) [1]: 17%
Population Tubulin-Different-Phenotype (%) [1]: 24%
Total Cell Count [1]: 114
Population Apoptotic (%) [2]: 43%
Population Fragmented Nuclei (%) [2]: 23%
Population Healthy Nuclei (%) [2]: 53%
Population Hoechst High Intensity Objects (%) [2]: 4%
Population Membrane Permeable-Phenotype (%) [2]: 16%
Population Mitochondria Different-Phenotype (%) [2]: 7%
Population Mitotic Cells (%) [2]: 56%
Population Normal (%) [2]: 95%
Population Pyknosed Nuclei (%) [2]: 23%
Population Tubulin-Different-Phenotype (%) [2]: 55%
Total Cell Count [2]: 167
Population Apoptotic (%) [3]: 30%
Population Fragmented Nuclei (%) [3]: 21%
Population Healthy Nuclei (%) [3]: 64%
Population Hoechst High Intensity Objects (%) [3]: 4%
Population Membrane Permeable-Phenotype (%) [3]: 2%
Population Mitochondria Different-Phenotype (%) [3]: 5%
Population Mitotic Cells (%) [3]: 70%
Population Normal (%) [3]: 95%
Population Pyknosed Nuclei (%) [3]: 14%
Population Tubulin-Different-Phenotype (%) [3]: 32%
Total Cell Count [3]: 143
Population Apoptotic (%) [4]: 17%
Population Fragmented Nuclei (%) [4]: 30%
Population Healthy Nuclei (%) [4]: 49%
Population Hoechst High Intensity Objects (%) [4]: 5%
Population Membrane Permeable-Phenotype (%) [4]: 4%
Population Mitochondria Different-Phenotype (%) [4]: 11%
Population Mitotic Cells (%) [4]: 82%
Population Normal (%) [4]: 94%
Population Pyknosed Nuclei (%) [4]: 20%
Population Tubulin-Different-Phenotype (%) [4]: 43%
Total Cell Count [4]: 154
Population Apoptotic (%) [5]: 68%
Population Fragmented Nuclei (%) [5]: 20%
Population Healthy Nuclei (%) [5]: 63%
Population Hoechst High Intensity Objects (%) [5]: 1%
Population Membrane Permeable-Phenotype (%) [5]: 2%
Population Mitochondria Different-Phenotype (%) [5]: 2%
Population Mitotic Cells (%) [5]: 31%
Population Normal (%) [5]: 98%
Population Pyknosed Nuclei (%) [5]: 15%
Population Tubulin-Different-Phenotype (%) [5]: 25%
Total Cell Count [5]: 121
Population Apoptotic (%) [6]: 50%
Population Fragmented Nuclei (%) [6]: 28%
Population Healthy Nuclei (%) [6]: 52%
Population Hoechst High Intensity Objects (%) [6]: 2%
Population Membrane Permeable-Phenotype (%) [6]: 18%
Population Mitochondria Different-Phenotype (%) [6]: 6%
Population Mitotic Cells (%) [6]: 50%
Population Normal (%) [6]: 97%
Population Pyknosed Nuclei (%) [6]: 19%
Population Tubulin-Different-Phenotype (%) [6]: 63%
Total Cell Count [6]: 149
Population Apoptotic (%) [7]: 62%
Population Fragmented Nuclei (%) [7]: 20%
Population Healthy Nuclei (%) [7]: 67%
Population Hoechst High Intensity Objects (%) [7]: 1%
Population Membrane Permeable-Phenotype (%) [7]: 0%
Population Mitochondria Different-Phenotype (%) [7]: 0%
Population Mitotic Cells (%) [7]: 37%
Population Normal (%) [7]: 98%
Population Pyknosed Nuclei (%) [7]: 12%
Population Tubulin-Different-Phenotype (%) [7]: 31%
Total Cell Count [7]: 135
Population Apoptotic (%) [8]: 42%
Population Fragmented Nuclei (%) [8]: 34%
Population Healthy Nuclei (%) [8]: 54%
Population Membrane Permeable-Phenotype (%) [8]: 5%
Population Mitochondria Different-Phenotype (%) [8]: 8%
Population Mitotic Cells (%) [8]: 57%
Population Pyknosed Nuclei (%) [8]: 11%
Population Tubulin-Different-Phenotype (%) [8]: 41%
Total Cell Count [8]: 172
Population Apoptotic (%) [9]: 65%
Population Fragmented Nuclei (%) [9]: 27%
Population Healthy Nuclei (%) [9]: 57%
Population Hoechst High Intensity Objects (%) [9]: 1%
Population Membrane Permeable-Phenotype (%) [9]: 1%
Population Mitochondria Different-Phenotype (%) [9]: 2%
Population Mitotic Cells (%) [9]: 35%
Population Normal (%) [9]: 98%
Population Pyknosed Nuclei (%) [9]: 15%
Population Tubulin-Different-Phenotype (%) [9]: 21%
Total Cell Count [9]: 131
Population Apoptotic (%) [10]: 40%
Population Fragmented Nuclei (%) [10]: 42%
Population Healthy Nuclei (%) [10]: 46%
Population Hoechst High Intensity Objects (%) [10]: 2%
Population Membrane Permeable-Phenotype (%) [10]: 7%
Population Mitochondria Different-Phenotype (%) [10]: 4%
Population Mitotic Cells (%) [10]: 60%
Population Normal (%) [10]: 97%
Population Pyknosed Nuclei (%) [10]: 10%
Population Tubulin-Different-Phenotype (%) [10]: 65%
Total Cell Count [10]: 140
Population Apoptotic (%) [11]: 56%
Population Fragmented Nuclei (%) [11]: 25%
Population Healthy Nuclei (%) [11]: 62%
Population Hoechst High Intensity Objects (%) [11]: 4%
Population Membrane Permeable-Phenotype (%) [11]: 1%
Population Mitochondria Different-Phenotype (%) [11]: 3%
Population Mitotic Cells (%) [11]: 43%
Population Normal (%) [11]: 95%
Population Pyknosed Nuclei (%) [11]: 11%
Population Tubulin-Different-Phenotype (%) [11]: 33%
Total Cell Count [11]: 144
Population Apoptotic (%) [12]: 52%
Population Fragmented Nuclei (%) [12]: 33%
Population Healthy Nuclei (%) [12]: 54%
Population Hoechst High Intensity Objects (%) [12]: 3%
Population Membrane Permeable-Phenotype (%) [12]: 6%
Population Mitochondria Different-Phenotype (%) [12]: 4%
Population Mitotic Cells (%) [12]: 47%
Population Normal (%) [12]: 96%
Population Tubulin-Different-Phenotype (%) [12]: 48%
Total Cell Count [12]: 157
